# According to the M2OR odorant receptor database:
# Target: T1, OR1A1 (Homo sapiens) (UniProt Q9P1Q5)
# T1 sequence (whole entry): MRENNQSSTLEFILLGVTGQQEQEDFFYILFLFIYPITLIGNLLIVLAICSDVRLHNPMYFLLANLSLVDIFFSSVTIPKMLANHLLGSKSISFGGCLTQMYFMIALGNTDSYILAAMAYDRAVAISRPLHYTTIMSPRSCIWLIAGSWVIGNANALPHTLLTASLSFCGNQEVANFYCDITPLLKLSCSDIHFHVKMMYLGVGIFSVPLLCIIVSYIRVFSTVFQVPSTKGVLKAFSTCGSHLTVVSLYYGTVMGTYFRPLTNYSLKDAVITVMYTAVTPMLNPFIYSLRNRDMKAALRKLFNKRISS
# Details: stereoisomer not certain
# Method in brief: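 Assay methods differ from source to source, frequently being transient luciferase assays in mammalian cell lines. For each receptor–molecule pair, the label responsive (active) applies when the original authors judged the measured signal statistically different from baseline, and non-responsive (inactive) applies otherwise.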
row,SMILES,odorant receptor agonist call
1,CCc1ncc(C)nc1CC,inactive
2,CC=CC(=O)C1=C(C)CCCC1(C)C,inactive
3,CCCCCC=CCCC=O,active
4,CSSSC,inactive
5,CCC=CCCC=CC=O,inactive
6,COC(C=C(C)CCC=C(C)C)OC,inactive
7,O=C1CCOc2ccccc21,active
8,CSCCC=O,inactive
9,Cc1occc(=O)c1O,inactive
10,CSC,inactive
11,C=CCSC,inactive
12,O=C(O)C=Cc1ccc(O)cc1,inactive
13,C=C1CCC2(C(C)C)CC12 (configuration not stated),inactive
14,CCCCC=CC=CC=O,inactive
15,C=CCOC(=O)CCCCCC,active
16,CC(C)CC=O,inactive
17,O=C([O-])CCCCC(=O)[O-].[H+].[H+],inactive
18,CC1=CCC(C(C)C)C=C1 (configuration not stated),inactive
19,CCCC(=O)OC,inactive

row,SMILES,odorant receptor agonist call
1,CCCSSSC,inactive
2,CCC=CCC=O,inactive
3,CC(=O)CC(=O)CC(C)C,active
4,CC=CC(=O)C1=C(C)C=CCC1(C)C,inactive
5,CCCC(=O)C(C)CC (configuration not stated),inactive
6,CC(=O)OCCC(C)C,inactive
7,CCC(C)CO (configuration not stated),inactive
8,CCCCCCCCCS,active
9,CCCCCCCCCC(=O)[O-].[H+],inactive
10,C=CC(=C)CCC=C(C)C,inactive
11,CCCCCC(C)O (configuration not stated),inactive
12,CCOC(C)OCC,inactive
13,CCC(=O)C(C)S (configuration not stated),inactive
14,CCCCS,inactive
15,CCOC(=O)C(C)C,inactive
16,C=CC(C)=CCC=C(C)CCC=C(C)C,inactive
17,CC(C)=CCCC(C)CCO (configuration not stated),active
18,COCCC(C)(C)S,inactive
